This is a sample that favours compounds with a hit; in the whole collection about 3.5% have one here.
RGS4 pot – potentiators or activators of RGS4; B-score at 10 µM; AID 463111; HEK293 M3R/inducible RGS4, carbachol calcium flux Fluo4; hits give low values; 310,000 compounds, 0.92% hits;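 active = B-score of the integrated calcium signal more than 4 SD below the library mean, with starting fluorescence not abnormally high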;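 also: negative B-score means reduced calcium response which marks RGS4 activation or potentiation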
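Material: Inducible-RGS4 HEK293 cells carrying M3 receptor; also added: carbachol at ECmax as muscarinic agonist stimulus; incubation: compound preincubation 20 min at room temperature before agonist; signal: Fluo4-AM (2 µM) calcium-flux fluorescence, kinetic read; measure: integrated calcium ratio converted to B score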
RGS4 inh – human RGS4 inhibition; B-score at 10 µM; 310,000 compounds, 0.45% hits; HEK293 M3R/RGS4 inducible, Fluo-4 calcium flux; hits give high values; triggered by carbachol at its EC20; AID 463165; P49798;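 active = B-score, a plate-corrected calcium signal, over three deviations above library mean, with baseline fluorescence within five deviations of library mean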;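 also: RGS4 expression induced by doxycycline in cells with stable M3 receptor; B-score is computed from the integrated fluorescence ratio over baseline after carbachol; higher B-score means a larger calcium signal and so more RGS4 inhibition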
Target sequence (P49798 whole entry, looked up): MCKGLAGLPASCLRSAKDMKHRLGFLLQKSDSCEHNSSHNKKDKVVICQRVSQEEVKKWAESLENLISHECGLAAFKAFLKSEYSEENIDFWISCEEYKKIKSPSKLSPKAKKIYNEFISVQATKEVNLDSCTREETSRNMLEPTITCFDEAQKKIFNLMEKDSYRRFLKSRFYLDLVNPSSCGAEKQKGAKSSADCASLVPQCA
MrgX1 agonist – activates human MrgX1 receptor signaling | 310,000 compounds, 0.44% hits | B-score at 10 µM | AID 588627 | MrgX1-HEK293 cells, Fluo-4 calcium fluorescence, agonist mode; hits give high values | Q96LB2;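 active = calcium response B-score plate-corrected fluorescence ratio at least 3 library SD, with starting fluorescence B-score inside 5 SD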
Target sequence (Q96LB2 whole entry, looked up): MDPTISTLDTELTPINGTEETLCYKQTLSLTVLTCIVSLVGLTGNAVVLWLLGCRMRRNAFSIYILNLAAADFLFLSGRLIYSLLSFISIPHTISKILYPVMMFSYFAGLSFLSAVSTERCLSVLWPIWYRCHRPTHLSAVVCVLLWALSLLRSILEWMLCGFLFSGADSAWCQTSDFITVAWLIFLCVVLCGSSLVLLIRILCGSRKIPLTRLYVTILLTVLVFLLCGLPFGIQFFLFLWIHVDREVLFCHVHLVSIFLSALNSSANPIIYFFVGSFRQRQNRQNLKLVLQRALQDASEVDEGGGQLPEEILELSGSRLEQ
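Assay system: MrgX1-expressing HEK293 cells / Amount: fifteen thousand cells per well / Doses: test compound in the initial addition of three / Timing: cells plated overnight, dye loaded 0.5 h 37 °C, 0.5 h room temperature / Technique: kinetic calcium dye fluorescence, Fluo-4 NW / Control set: positive and negative controls per plate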
MrgX1 antagonist – human MrgX1 receptor antagonism, primary screen | B-score at 10 µM | MRGX1-HEK293 calcium flux, Fluo-4, BAM8-22 antagonism; hits give low values | 310,000 compounds, 1.3% hits | Q96LB2;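 active = calcium-response B-score plate-corrected more than 3 library SD below zero, starting fluorescence within 5 deviations, no agonist response on first addition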;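 also: peak minus trough fluorescence over baseline after final BAM8-22 challenge near maximal dose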
MrgX1 PAM – allosterically activates human MrgX1 receptor signaling. Q96LB2. MrgX1-HEK293, Fluo-4 calcium flux, FDSS; hits give high values. B-score at 10 µM. 310,000 compounds, 0.63% hits. AID 588675;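 active = plate-corrected calcium response at least 3 library SD above typical, normal starting fluorescence, not activating the receptor alone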;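 also: compound read alongside a low EC10 to EC30 dose of BAM8-22 agonist; peak minus trough fluorescence over baseline measured at the second addition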
MrgX1 antag conf – confirmation of human MrgX1 receptor antagonists | MrgX1-HEK293, BAM8-22 calcium flux, Fluo-4; hits give low values | shares compounds with MrgX1 antagonist | AID 602420 | remaining BAM8-22 calcium response % of control (hits give low values), % at 10 µM | 2,300 compounds, 19% hits;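 active = remaining agonist calcium response no higher than 100% minus 3 SD of agonist-only control wells, with starting fluorescence near control levels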;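 also: agonist BAM8-22 given at a near maximal EC90 to ECmax level; peak minus minimum fluorescence divided by baseline after agonist addition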
HEK293 Ca flux – counter-screen for MrgX1 antagonists: effect in parental HEK293 cells; AID 624111; 4,000 compounds, 2% hits; Fluo-4 calcium fluorescence, FDSS; fluorescence ratio F(max-min)/F0 at 10 µM; shares compounds with MrgX1 antagonist;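 active = duplicate-averaged calcium fluorescence ratio at least three times the standard deviation of buffer wells, a nonspecific response in parental cells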
HEK293 Ca counter – activity in parental HEK293 cells without MrgX1 | shares compounds with MrgX1 antagonist | parental HEK293 calcium flux, Fluo-4 fluorescence ratio; hits give high values | fluorescence ratio F(max-min)/F0 at 10 µM | 4,000 compounds, 0.4% hits;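 active = calcium fluorescence ratio, averaged over duplicates, at least 3 SD of the buffer-well ratio, meaning a nonspecific response in receptor-free cells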;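 also: untransfected parental HEK293 lacking MrgX1 used as counterscreen for MrgX1 allosteric activators; fluorescence change taken during the second addition on a kinetic imager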
HEK293 Ca cntr2 – activity in parental HEK293 cells lacking MrgX1 receptor; Fluo-4 calcium fluorescence (FDSS); hits give high values; shares compounds with MrgX1 antagonist; fluorescence ratio F(max-min)/F0 at 10 µM; 4,000 compounds, 8.7% hits; AID 624115;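 active = calcium fluorescence ratio at least three times the spread of buffer wells, meaning a non-specific response in parental cells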
Of the large screens only hits and unclear results are named; the others gave an inactive call (follow-up assays come after a bar, where shown).

Cc1ccc(NC2CCCN(C(=O)CN3C(=O)CSC3=O)C2)cc1C (stereo unspecified)	none
Cn1cc(/C=C/C(=O)c2ccccc2)c2ccccc21	none
Cc1ccccc1OCC(=O)NNC(=O)C1CCN(c2ncnc3sc(C)c(C)c23)CC1	none
Cc1cccc(N=Cc2[nH]c3ccc(Br)c(Cl)c3c2O)c1	MrgX1 antagonist -5.88 (no result: RGS4 pot, RGS4 inh) | MrgX1 antag conf inactive | HEK293 Ca flux 0.177 | HEK293 Ca counter inactive | HEK293 Ca cntr2 inactive
CC(NS(=O)(=O)/C=C/c1ccccc1)C(=O)NCCc1ccc(S(N)(=O)=O)cc1 (stereo unspecified)	none
CC(c1ccccc1C(O)(c1ccccc1)c1ccccc1)N(C)C (stereo unspecified)	MrgX1 antagonist -5.36 | MrgX1 antag conf inactive | HEK293 Ca flux inactive | HEK293 Ca counter inactive | HEK293 Ca cntr2 inactive
Cc1ccc(NC(=S)NCCSc2ccc(Cl)cc2)c(C)c1	MrgX1 antagonist -6.34 | MrgX1 antag conf inactive | HEK293 Ca flux inactive | HEK293 Ca counter inactive | HEK293 Ca cntr2 inactive
CCN(CC)C(=O)N1c2ccccc2Sc2ccccc21	none
COc1ccc(NC(=O)CN(C)C(=O)c2cccc3ccccc23)cc1	none
c1ccc(CN2CCN(C3=Nc4cccc5cccc3c45)CC2)cc1	none (no result: MrgX1 agonist, MrgX1 antagonist, MrgX1 PAM)
O=C(CCCOc1ccc(Cl)cc1Cl)N1CCN(c2ccccn2)CC1	MrgX1 antagonist -5.17 | MrgX1 antag conf inactive | HEK293 Ca flux inactive | HEK293 Ca counter inactive | HEK293 Ca cntr2 inactive
Cc1cc(C(=O)NC(C)c2ccc3c(c2)OCO3)cs1 (stereo unspecified)	MrgX1 antagonist -4.64 | MrgX1 antag conf inactive | HEK293 Ca flux inactive | HEK293 Ca counter inactive | HEK293 Ca cntr2 inactive
Oc1c(/C=N/c2ccccn2)sc2ccccc12	MrgX1 antagonist -6.72 | MrgX1 antag conf 68.9% | HEK293 Ca flux inactive | HEK293 Ca counter inactive | HEK293 Ca cntr2 inactive
Nc1ncnc2c1ncn2[C@@H]1O[C@H](CO)[C@@H](O)[C@@H]1O	none
CCN1CNC(=S)N(c2cc(C)ccc2C)C1	MrgX1 antagonist -5.84 | MrgX1 antag conf inactive | HEK293 Ca flux inactive | HEK293 Ca counter inactive | HEK293 Ca cntr2 inactive
CCOC(=O)Cc1csc(NS(=O)(=O)Cc2ccccc2)n1	MrgX1 antagonist -11.9 | MrgX1 antag conf inactive | HEK293 Ca flux inactive | HEK293 Ca counter inactive | HEK293 Ca cntr2 inactive
COc1cc(OC)cc(-c2nc3ccccc3c(=O)n2OC(=O)c2ccc(C)c(C)c2)c1	none
Cc1cc(C)c(C#N)c(SCC(=O)Nc2ccc3c(c2)OCO3)n1	MrgX1 antagonist -6.9 | MrgX1 antag conf inactive | HEK293 Ca flux inactive | HEK293 Ca counter inactive | HEK293 Ca cntr2 inactive
COc1ccc(/C=C2\SC(c3ccc(C)cc3)=NC2=O)cc1OC	none
O=Cc1cn(CC(O)Cn2cc(C=O)c3ccccc32)c2ccccc12	none
O=C1C2CCCN2C(c2ccc(Br)cc2)N1c1ccc(F)cc1 (stereo unspecified)	MrgX1 antagonist -5.7 | MrgX1 antag conf inactive | HEK293 Ca flux inactive | HEK293 Ca counter inactive | HEK293 Ca cntr2 inactive
O=c1oc2ccccc2c2c1SC(C(F)(F)F)C2 (stereo unspecified)	MrgX1 antagonist -5.1 | MrgX1 antag conf 76% | HEK293 Ca flux inactive | HEK293 Ca counter inactive | HEK293 Ca cntr2 inactive
COC(=O)c1c(C)c(OC(=O)c2c(C)cc(O)c(C=O)c2O)cc(C)c1O	none
Cc1ccc2c(c1)cc(CN(Cc1ccc3c(c1)OCO3)S(=O)(=O)c1ccccc1)c1nnnn12	MrgX1 antagonist -4.52 | MrgX1 antag conf inactive | HEK293 Ca flux inactive | HEK293 Ca counter inactive | HEK293 Ca cntr2 inactive
CC(C)(C)C(=O)/C(=C/c1ccc(Cl)cc1)n1cncn1	none
N#C/C(=C(/O)c1cccc(F)c1)c1nc2ccccc2s1	none
Cc1ccc(Nc2nc(C(=O)N3CCC(C(=O)N4CCN(C)CC4)CC3)cs2)cc1	MrgX1 antagonist -8.25 | MrgX1 antag conf inactive | HEK293 Ca flux inactive | HEK293 Ca counter inactive | HEK293 Ca cntr2 inactive
O=C(c1ccc2c(c1)OCO2)C1CCCN(Cc2ccc(OC(F)F)cc2)C1 (stereo unspecified)	none
O=C(CCC1CCCC1)NCc1cccs1	none
Cc1cccc(-n2c(SCC(N)=O)nnc2-c2ccccn2)c1C	MrgX1 antagonist -8.27 | MrgX1 antag conf inactive | HEK293 Ca flux inactive | HEK293 Ca counter inactive | HEK293 Ca cntr2 inactive
CCOC(=O)c1csc(NC(=O)CN2CCOCC2)n1	none
O=C(O)C1=C(C(=O)N2CCN(C(=O)c3ccco3)CC2)CCCC1	MrgX1 antagonist -5.56 | MrgX1 antag conf inactive | HEK293 Ca flux inactive | HEK293 Ca counter inactive | HEK293 Ca cntr2 inactive
Cc1ccc(Cl)cc1NC(=O)C(=O)N1CCCCC1	none
Cc1ccc2c(c1)C(c1ccccc1)CC(=O)O2 (stereo unspecified)	none
O=C(COc1cccc2ccccc12)Nc1ccc(Cl)cc1C(=O)O	MrgX1 antagonist -7.46 | MrgX1 antag conf 74.4% | HEK293 Ca flux inactive | HEK293 Ca counter inactive | HEK293 Ca cntr2 inactive
Cc1cc(NCCO)c2ccccc2n1	MrgX1 antagonist -4.6 | MrgX1 antag conf inactive | HEK293 Ca flux inactive | HEK293 Ca counter inactive | HEK293 Ca cntr2 inactive
CC(C)CCNC(=O)c1cc(-c2ccncc2)nc2ccc(S(=O)(=O)N3CCOCC3)cc12	MrgX1 antagonist -8.29 | MrgX1 antag conf inactive | HEK293 Ca flux inactive | HEK293 Ca counter inactive | HEK293 Ca cntr2 inactive
CCCCn1c(N)c(N(CC(C)C)C(=O)c2cc(-c3ccncc3)nc3ccccc23)c(=O)[nH]c1=O	none
N#C/C(=C\c1ccc(F)cc1)c1nc(-c2ccco2)cs1	none
Cc1cc(C)nc(N2CCCC(C(=O)Nc3nnc(C(C)C)s3)C2)n1 (stereo unspecified)	none (no result: MrgX1 agonist, MrgX1 antagonist, MrgX1 PAM)
COc1ccc(OC)c(-n2c(-c3ccccc3)n[nH]c2=S)c1	MrgX1 antagonist -5.2 | MrgX1 antag conf inactive | HEK293 Ca flux inactive | HEK293 Ca counter inactive | HEK293 Ca cntr2 inactive
Cc1cc(C(=O)OCC(=O)N2CCN(c3ccccc3)CC2)c2ccccc2n1	MrgX1 antagonist -5.55 | MrgX1 antag conf inactive | HEK293 Ca flux inactive | HEK293 Ca counter inactive | HEK293 Ca cntr2 inactive
O=C(NCc1ccc(Cl)cc1)C(=O)NCC(c1cccnc1)N1CCN(c2ccc(F)cc2)CC1 (stereo unspecified)	MrgX1 antagonist -4.68 | MrgX1 antag conf 76.9% | HEK293 Ca flux inactive | HEK293 Ca counter inactive | HEK293 Ca cntr2 inactive
